Measurements: ChEMBL document CHEMBL1145962, “Structure-based de novo design, synthesis, and biological evaluation of non-azole inhibitors specific for lanosterol 14alpha-demethylase of fungi” (2003)
≈ marks a conversion by molar mass, not a printed value.

What was measured:
Type in all cases: functional
Aspergillus fumigatus = assay: In vitro antifungal activity against Aspergillus fumigatus
Outline: (§1)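 Filamentous fungi were tested by NCCLS microdilution in RPMI 1640 buffered with 0.165 M MOPS. DMSO-dissolved compounds were serially diluted in medium. MIC was read at 7 days as the lowest concentration with turbidity at ≤80% inhibition versus the drug-free control.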

Candida parapsilosis = assay: In vitro antifungal activity against Candida parapsilosis; details: Lodderomyces parapsilosis
Outline: (§2)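 NCCLS broth serial dilution in 96-well plates with RPMI 1640 buffered with 0.165 M MOPS. Compounds were dissolved in DMSO and diluted in medium. Yeasts were incubated at 35 °C and read at 24 h. MIC is the lowest concentration giving turbidity at ≤80% inhibition versus the growth control.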

Microsporum canis = assay: In vitro antifungal activity against Microsporum canis
Outline: (§3)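 Dermatophytes tested by NCCLS serial dilution in 96-well plates, in RPMI 1640 with 0.165 M MOPS. Compounds were prepared in DMSO and diluted in medium. Incubation was at 28 °C with reading at 7 days. MIC is the lowest concentration giving turbidity at ≤80% inhibition of control growth.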

Fonsecaea pedrosoi = assay: In vitro antifungal activity against Fonsecaea pedrosoi; outline: as §1
Cryptococcus neoformans = assay: In vitro antifungal activity against Cryptococcus neoformans
Outline: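 Microdilution MIC per NCCLS in MOPS (0.165 M)-buffered RPMI 1640. DMSO solutions were serially diluted in growth medium. Incubated at 35 °C as a yeast, with growth read at 72 h.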

Trichophyton rubrum = assay: In vitro antifungal activity against Trichophyton rubrum; outline: as §3
Sporothrix schenckii = assay: In vitro antifungal activity against Sporothrix schenck ii; outline: as §1
Candida albicans = assay: In vitro antifungal activity against Candida albicans; outline: as §2

Row | Structure (SMILES) | MIC (Aspergillus fumigatus) | MIC (Candida parapsilosis) | MIC (Microsporum canis) | MIC (Fonsecaea pedrosoi) | MIC (Cryptococcus neoformans) | MIC (Trichophyton rubrum) | MIC (Sporothrix schenckii) | MIC (Candida albicans)
1 | CCCCCC1(C)CC(=O)c2ccc(O)cc2O1 (stereo not drawn) | 160 µg/mL (≈ 644 µM) | 160 µg/mL (≈ 644 µM) | 40 µg/mL (≈ 161 µM) | 80 µg/mL (≈ 322 µM) | 160 µg/mL (≈ 644 µM) | 20 µg/mL (≈ 80.5 µM) | 80 µg/mL (≈ 322 µM) | 320 µg/mL (≈ 1290 µM)
2 | CCCCCCCC1(C)CC(O)c2ccc(O)cc2O1 (stereo not drawn) | 80 µg/mL (≈ 287 µM) | 20 µg/mL (≈ 71.8 µM) | 2.5 µg/mL (≈ 8.98 µM) | 80 µg/mL (≈ 287 µM) | 40 µg/mL (≈ 144 µM) | 20 µg/mL (≈ 71.8 µM) | 40 µg/mL (≈ 144 µM) | 40 µg/mL (≈ 144 µM)
3 | CC(C)=CCCC1(C)CC(=O)c2ccc(O)cc2O1 (stereo not drawn) | 80 µg/mL (≈ 307 µM) | 80 µg/mL (≈ 307 µM) | 40 µg/mL (≈ 154 µM) | 160 µg/mL (≈ 615 µM) | 160 µg/mL (≈ 615 µM) | 80 µg/mL (≈ 307 µM) | 160 µg/mL (≈ 615 µM) | 160 µg/mL (≈ 615 µM)
4 | CC(C)=CCCC1(C)CC(O)c2ccc(O)cc2O1 (stereo not drawn) | 160 µg/mL (≈ 610 µM) | 80 µg/mL (≈ 305 µM) | 10 µg/mL (≈ 38.1 µM) | 160 µg/mL (≈ 610 µM) | 160 µg/mL (≈ 610 µM) | 80 µg/mL (≈ 305 µM) | 80 µg/mL (≈ 305 µM) | 80 µg/mL (≈ 305 µM)
5 | CC(C)CC1(C)CC(=O)c2ccc(O)cc2O1 (stereo not drawn) | 160 µg/mL (≈ 683 µM) | 320 µg/mL (≈ 1370 µM) | 40 µg/mL (≈ 171 µM) | 160 µg/mL (≈ 683 µM) | 320 µg/mL (≈ 1370 µM) | 160 µg/mL (≈ 683 µM) | 320 µg/mL (≈ 1370 µM) | > 320 µg/mL
6 | CCCCCC1(C)CC(O)c2ccc(OC)cc2O1 (stereo not drawn) | 80 µg/mL (≈ 303 µM) | 160 µg/mL (≈ 605 µM) | 20 µg/mL (≈ 75.7 µM) | > 320 µg/mL | 160 µg/mL (≈ 605 µM) | 20 µg/mL (≈ 75.7 µM) | > 320 µg/mL | 320 µg/mL (≈ 1210 µM)
7 | COc1ccc2c(c1)OC(C)(CCC=C(C)C)CC2=O (stereo not drawn) | 160 µg/mL (≈ 583 µM) | > 320 µg/mL | 80 µg/mL (≈ 292 µM) | > 320 µg/mL | > 320 µg/mL | > 320 µg/mL | 320 µg/mL (≈ 1170 µM) | > 320 µg/mL
8 | CCCCCC1(C)CC(=O)c2ccc(OC)cc2O1 (stereo not drawn) | 160 µg/mL (≈ 610 µM) | > 320 µg/mL | 80 µg/mL (≈ 305 µM) | > 320 µg/mL | > 320 µg/mL | > 320 µg/mL | > 320 µg/mL | > 320 µg/mL
9 | CCCCCCCC1(C)CC(=O)c2ccc(O)cc2O1 (stereo not drawn) | 160 µg/mL (≈ 579 µM) | 160 µg/mL (≈ 579 µM) | 80 µg/mL (≈ 289 µM) | 80 µg/mL (≈ 289 µM) | 80 µg/mL (≈ 289 µM) | 40 µg/mL (≈ 145 µM) | 40 µg/mL (≈ 145 µM) | 160 µg/mL (≈ 579 µM)
10 | CCCCCCCC1(C)CC(=O)c2ccc(OC)cc2O1 (stereo not drawn) | > 320 µg/mL | 320 µg/mL (≈ 1100 µM) | 40 µg/mL (≈ 138 µM) | > 320 µg/mL | > 320 µg/mL | 320 µg/mL (≈ 1100 µM) | 40 µg/mL (≈ 138 µM) | > 320 µg/mL
11 | CCCCCCCC1(C)C=Cc2ccc(OC)cc2O1 (stereo not drawn) | > 320 µg/mL | > 320 µg/mL | 320 µg/mL (≈ 1170 µM) | > 320 µg/mL | > 320 µg/mL | > 320 µg/mL | > 320 µg/mL | > 320 µg/mL
12 | CCCCCC1(C)C=Cc2ccc(OC)cc2O1 (stereo not drawn) | > 320 µg/mL | > 320 µg/mL | 320 µg/mL (≈ 1300 µM) | > 320 µg/mL | 320 µg/mL (≈ 1300 µM) | > 320 µg/mL | > 320 µg/mL | > 320 µg/mL
13 | COc1ccc2c(c1)OC(C)(CCC=C(C)C)C=C2 (stereo not drawn) | > 320 µg/mL | > 320 µg/mL | 80 µg/mL (≈ 310 µM) | > 320 µg/mL | > 320 µg/mL | 40 µg/mL (≈ 155 µM) | 320 µg/mL (≈ 1240 µM) | > 320 µg/mL
14 | CCCCCC1(C)CC(O)c2ccc(O)cc2O1 (stereo not drawn) | 80 µg/mL (≈ 320 µM) | 40 µg/mL (≈ 160 µM) | 10 µg/mL (≈ 39.9 µM) | 40 µg/mL (≈ 160 µM) | 80 µg/mL (≈ 320 µM) | 20 µg/mL (≈ 79.9 µM) | 20 µg/mL (≈ 79.9 µM) | 160 µg/mL (≈ 639 µM)
15 | COc1ccc2c(c1)OC(C)(CCC=C(C)C)CC2O (stereo not drawn) | 160 µg/mL (≈ 579 µM) | 160 µg/mL (≈ 579 µM) | 160 µg/mL (≈ 579 µM) | 320 µg/mL (≈ 1160 µM) | 160 µg/mL (≈ 579 µM) | 160 µg/mL (≈ 579 µM) | 320 µg/mL (≈ 1160 µM) | > 320 µg/mL
16 | CCCCCCCCCC1(C)CC(=O)c2ccc(O)cc2O1 (stereo not drawn) | 80 µg/mL (≈ 263 µM) | > 320 µg/mL | 80 µg/mL (≈ 263 µM) | > 320 µg/mL | > 320 µg/mL | > 320 µg/mL | > 320 µg/mL | > 320 µg/mL
17 | CCCCCCCC1(C)CC(O)c2ccc(OC)cc2O1 (stereo not drawn) | 80 µg/mL (≈ 274 µM) | 160 µg/mL (≈ 547 µM) | 80 µg/mL (≈ 274 µM) | 160 µg/mL (≈ 547 µM) | 80 µg/mL (≈ 274 µM) | 80 µg/mL (≈ 274 µM) | 40 µg/mL (≈ 137 µM) | 320 µg/mL (≈ 1090 µM)
18 | CCCCCC1(C)C/C(=N/O)c2ccc(O)cc2O1 (stereo not drawn) | 80 µg/mL (≈ 304 µM) | 40 µg/mL (≈ 152 µM) | 5 µg/mL (≈ 19 µM) | 40 µg/mL (≈ 152 µM) | 40 µg/mL (≈ 152 µM) | 5 µg/mL (≈ 19 µM) | 40 µg/mL (≈ 152 µM) | 160 µg/mL (≈ 608 µM)
19 | CC(C)=CCCC1(C)C/C(=N/O)c2ccc(O)cc2O1 (stereo not drawn) | 40 µg/mL (≈ 145 µM) | 40 µg/mL (≈ 145 µM) | 2.5 µg/mL (≈ 9.08 µM) | 20 µg/mL (≈ 72.6 µM) | 40 µg/mL (≈ 145 µM) | 5 µg/mL (≈ 18.2 µM) | 40 µg/mL (≈ 145 µM) | 80 µg/mL (≈ 291 µM)
20 | CCCCCCCC1(C)C/C(=N/O)c2ccc(O)cc2O1 (stereo not drawn) | 10 µg/mL (≈ 34.3 µM) | 20 µg/mL (≈ 68.6 µM) | 0.625 µg/mL (≈ 2.14 µM) | 40 µg/mL (≈ 137 µM) | 20 µg/mL (≈ 68.6 µM) | 2.5 µg/mL (≈ 8.58 µM) | 10 µg/mL (≈ 34.3 µM) | 40 µg/mL (≈ 137 µM)
21 | OC(Cn1cncn1)(Cn1cncn1)c1ccc(F)cc1F [FLUCONAZOLE] | 16 µg/mL (≈ 52.2 µM) | 8 µg/mL (≈ 26.1 µM) | 0.5 µg/mL (≈ 1.63 µM) | 64 µg/mL (≈ 209 µM) | 32 µg/mL (≈ 104 µM) | 0.5 µg/mL (≈ 1.63 µM) | 0.25 µg/mL (≈ 0.816 µM) | 4 µg/mL (≈ 13.1 µM)
